Series [1] is described as follows: Cytotoxicity against human KBM5 cells harboring Bcr-Abl T315I mutant after 72 hrs by MTT assay. In kind it is functional, cell-based. The conditions noted are these: KBM5, 72 h. (In general: Formazan colour is commonly taken as a measure of viable cells.)
Series [2] in a line: Cytotoxicity against human KBM5 cells harboring wild type Bcr-Abl after 72 hrs by MTT assay. The conditions noted are these: KBM5, 72 h.
Series [3] deals with KBM5. The series is described as follows: Cytotoxicity against human KBM5 cells harboring wild type Bcr-Abl at 0.001 to 17 uM after 72 hrs by MTS assay. In kind it is functional, cell-based. Put shortly: (§1)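 KBM5 (wild-type p210 Bcr-Abl) or KBM5-T315I cells in IMDM + 10% heat-inactivated FCS. The T315I subline was kept in 1 µM imatinib, removed 2–3 days before assay. Cells incubated 72 h with increasing concentrations. Viability by MTS at 490 nm, as percent of control; IC50 from dose–response curves.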

Series [4] concerns KBM5. The series is described as follows: Inhibition of RNA polymerase 2 in human KBM5 cells harboring Bcr-Abl T315I mutant assessed as decrease in polymerase 2 phosphorylation after 18 hrs by Western blot analysis. It counts as cell-based. An outline of the steps:
(§2)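 Cells exposed for 18 h at the indicated concentrations. Whole-cell lysates made in RIPA buffer with phosphatase and protease inhibitors. Western blot for Bcr-Abl (c-Abl C-19), phospho-c-Abl Y245, phospho-RNA polymerase II, PARP, and actin as loading control.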
For orientation: Immunoblotting shows a protein as a band on a membrane.

For series [5], the system named is Mus musculus. The series is described as follows: Toxicity in BALB/c nu/nu mouse xenografted with human KBM5 cells harboring Bcr-Abl T315I mutant at 0.5 mg/kg/day, ip for 2 weeks administered on day 14 after tumor implantation by pilot dose-finding test. Also on record: route intraperitoneal. In kind it is organism-based. The note with it: in vivo, 336 h. (In general: In xenograft studies the graft and the host belong to different species.)

Series [6] concerns KBM5. The series is described as follows: Cytotoxicity against imatinib-resistant human KBM5 cells harboring Bcr-Abl T315I mutant at 0.001 to 17 uM after 72 hrs by MTS assay. In kind it is functional, cell-based. Put shortly:
as §1

Series [7] deals with KBM5. Kind of series: Antitumor activity against Bcr-Abl T315I mutant expressing human KBM5 cells xenografted in BALB/c nu/nu mouse assessed as decrease in tumor volume at 0.5 mg/kg/day, ip for 2 weeks administered on day 14 after tumor implantation. In kind it is functional, organism-based. Put shortly: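 KBM5-T315I cells, 3 × 10⁷, injected s.c. into the flanks of male nu/nu BALB/c mice aged 6–8 weeks. Dosing began at about 50 mm³ on day 14: 0.5 mg/kg/d i.p. in normal saline for two weeks, with saline controls and four mice per group. Calipers every other day; volume = a² × b × 0.4.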

The subject of series [8] is KBM5. Kind of series: Inhibition of RNA polymerase 2 in human KBM5 cells harboring wild type Bcr-Abl assessed as decrease in polymerase 2 phosphorylation after 18 hrs by Western blot analysis. In kind it is cell-based. Put shortly:
as §2

The test system of series [9] is Mus musculus. Kind of series: Toxicity in BALB/c nu/nu mouse xenografted with human KBM5 cells harboring Bcr-Abl T315I mutant assessed as increase in blood aspartate aminotransferase level at 0.5 mg/kg/day, ip for 2 weeks administered on day 14 after tumor implantation. The conditions noted are these: in vivo, 336 h. Also on record: route intraperitoneal. In kind it is organism-based. Put shortly:
(§3)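 Male nu/nu BALB/c mice (6–8 weeks) received 3 × 10⁷ KBM5-T315I cells subcutaneously in the flank. At about 50 mm³ (day 14) they were randomized, 4 per group, to daily ip drug in normal saline or the same volume of saline for two weeks. Body weight, feeding and motor activity were monitored, along with morbidity and mortality. At the end, blood was taken for AST, ALT, LDH and complete blood count.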

Series [10] has as its system KBM5. The series is described as follows: Induction of apoptosis in human KBM5 cells harboring Bcr-Abl T315I mutant assessed as PARP cleavage at 50 to 100 uM after 18 hrs by Western blot analysis. In kind it is functional, cell-based.
The subject of series [11] is Mus musculus. Kind of series: Toxicity in BALB/c nu/nu mouse xenografted with human KBM5 cells harboring Bcr-Abl T315I mutant assessed as morbidity at 0.5 mg/kg/day, ip for 2 weeks administered on day 14 after tumor implantation. In kind it is organism-based. Also noted: route intraperitoneal. The conditions noted are these: in vivo, 336 h. An outline of the steps:
as §3

The nature of series [12]: Downregulation of Bcr-Abl mRNA level in human KBM5 cells harboring Bcr-Abl T315I mutant at 50 to 100 nM after 18 hrs by semi-quantitative RT-PCR analysis. In kind it is functional, cell-based. An outline of the steps:
(§4)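 KBM5 and KBM5-T315I cells exposed to 50 or 100 nM, or control medium, for 18 h. Bcr-Abl and GAPDH mRNA measured by semi-quantitative RT-PCR; products run on 1% agarose and stained with ethidium bromide.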

Another series deals with HeLa. Kind of series: Inhibition of RNA polymerase 2 in human HeLa cells assessed as decrease in polymerase 2 phosphorylation at 50 to 100 nM after 18 hrs by Western blot analysis. In kind it is cell-based.
The subject of series [13] is Mus musculus. Kind of series: Toxicity in BALB/c nu/nu mouse xenografted with human KBM5 cells harboring Bcr-Abl T315I mutant assessed as change in body weight at 0.5 mg/kg/day, ip for 2 weeks administered on day 14 after tumor implantation. Also on record: route intraperitoneal. In kind it is organism-based. The conditions noted are these: in vivo, 336 h. Put shortly: as §3

Series [14] in a line: Downregulation of Bcr-Abl protein level in mouse 32D cells harboring wild type Bcr-Abl after 18 hrs by Western blot analysis. It counts as functional, cell-based. Put shortly: as §2
A further series has as its system MEF. Kind of series: Cytotoxicity against MEF after 72 hrs by MTS assay. In kind it is cell-based. The conditions noted are these: Mus musculus. Put shortly:
(§5)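 MEF and NHFB fibroblasts cultured in DMEM + 10% FCS. Exposed to increasing concentrations for 72 h. Viability by MTS reagent, optical density at 490 nm.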

The nature of series [15]: Cytotoxicity against human KBM5 cells harboring wild type Bcr-Abl after 72 hrs by MTS assay. In kind it is functional, cell-based. The note with it: KBM5, 72 h. An outline of the steps: as §1
Series [16] in a line: Cytotoxicity against imatinib-resistant mouse 32D cells harboring Bcr-Abl T315I mutant after 72 hrs by MTS assay. It counts as functional, cell-based. Put shortly: (§6)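 32D myeloid cells stably expressing wild-type or T315I Bcr-Abl, maintained in RPMI 1640 + 10% FBS. Treated with increasing concentrations for 72 h. Viability by MTS, optical density at 490 nm.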
The nature of series [17]: Downregulation of Bcr-Abl mRNA level in human KBM5 cells harboring wild type Bcr-Abl at 50 to 100 nM after 18 hrs by semi-quantitative RT-PCR analysis. In kind it is functional, cell-based. An outline of the steps:
as §4

The next series concerns DU-145. Kind of series: Inhibition of RNA polymerase 2 in human DU145 cells assessed as decrease in polymerase 2 phosphorylation at 50 to 100 nM after 18 hrs by Western blot analysis. It counts as cell-based.
Series [18] concerns Mus musculus. The series is described as follows: Toxicity in BALB/c nu/nu mouse xenografted with human KBM5 cells harboring Bcr-Abl T315I mutant assessed as mortality at 0.5 mg/kg/day, ip for 2 weeks administered on day 14 after tumor implantation. In kind it is organism-based. Also noted: route intraperitoneal. The conditions noted are these: in vivo, 336 h. An outline of the steps: as §3

Series [19] is described as follows: Downregulation of Bcr-Abl protein level in human KBM5 cells harboring Bcr-Abl T315I mutant after 18 hrs by Western blot analysis. It counts as functional, cell-based. Put shortly: as §2
The nature of series [20]: Cytotoxicity against NHFB after 72 hrs by MTS assay. Also on record: species or system Homo sapiens. An outline of the steps:
as §5

Series [21] deals with Mus musculus. Kind of series: Toxicity in BALB/c nu/nu mouse xenografted with human KBM5 cells harboring Bcr-Abl T315I mutant assessed as effect on motor activity at 0.5 mg/kg/day, ip for 2 weeks administered on day 14 after tumor implantation. It counts as organism-based. Also noted: route intraperitoneal. The conditions noted are these: in vivo, 336 h. Put shortly:
as §3

In series [22] the test system is Mus musculus. Kind of series: Toxicity in BALB/c nu/nu mouse xenografted with human KBM5 cells harboring Bcr-Abl T315I mutant assessed as effect on feeding behavior at 0.5 mg/kg/day, ip for 2 weeks administered on day 14 after tumor implantation. It counts as organism-based. Also on record: route intraperitoneal. The conditions noted are these: in vivo, 336 h. An outline of the steps:
as §3

Series [23] deals with Mus musculus. Kind of series: Toxicity in BALB/c nu/nu mouse xenografted with human KBM5 cells harboring Bcr-Abl T315I mutant assessed as occurrence of myelosuppression at 0.5 mg/kg/day, ip for 2 weeks administered on day 14 after tumor implantation. In kind it is organism-based. Also on record: route intraperitoneal. The conditions noted are these: in vivo, 336 h. Put shortly: as §3

A short description of series [24]: Cytotoxicity against mouse 32D cells harboring wild type Bcr-Abl after 72 hrs by MTS assay. It counts as functional, cell-based. An outline of the steps:
as §6

A short description of series [25]: Cytotoxicity against imatinib-resistant human KBM5 cells harboring Bcr-Abl T315I mutant after 72 hrs by MTS assay. It counts as functional, cell-based. The note with it: KBM5, 72 h. An outline of the steps:
as §1

In series [26] the test system is Mus musculus. Kind of series: Toxicity in BALB/c nu/nu mouse xenografted with human KBM5 cells harboring Bcr-Abl T315I mutant assessed as increase in blood alanine aminotransferase level at 0.5 mg/kg/day, ip for 2 weeks administered on day 14 after tumor implantation. The conditions noted are these: in vivo, 336 h. It counts as organism-based. Also on record: route intraperitoneal. Put shortly: as §3

A short description of series [27]: Downregulation of Bcr-Abl protein level in mouse 32D cells harboring Bcr-Abl T315I mutant after 18 hrs by Western blot analysis. It counts as functional, cell-based. Put shortly:
as §2

A further series relates to HCT-116. The series is described as follows: Inhibition of RNA polymerase 2 in human HCT116 cells assessed as decrease in polymerase 2 phosphorylation at 50 to 100 nM after 18 hrs by Western blot analysis. In kind it is cell-based.
The test system of series [28] is KBM5. Kind of series: Induction of apoptosis in human KBM5 cells harboring wild type Bcr-Abl assessed as PARP cleavage at 50 to 100 uM after 18 hrs by Western blot analysis. It counts as functional, cell-based.
The nature of series [29]: Downregulation of Bcr-Abl protein level in human KBM5 cells harboring wild type Bcr-Abl after 18 hrs by Western blot analysis. In kind it is functional, cell-based. Put shortly:
as §2

The source made the active and inactive calls. The calls are words filed in the database; no cut-off is given here.

`Cc1ccc(NC(=O)c2ccc(CN3CCN(C)CC3)cc2)cc1Nc1nccc(-c2cccnc2)n1` [IMATINIB]: the IC50 – broadly, the midpoint of a concentration-inhibition curve – in series [1] was determined as 5400 nM; in series [2], 280 nM.
Take `CC(C)[C@]12O[C@H]1[C@@H]1O[C@@]13[C@H]1CCC4=C(COC4=O)[C@@H]1C[C@@H]1O[C@@]13[C@@H]2OC(=O)CN1CCOCC1`: the result (with KBM5 [3]; with KBM5 [6]; in the series with KBM5 [7]; in the series with KBM5 [10]; in [12]; in series [17]) was Active. Also, in the series on KBM5 [28], the result was Active. The inhibition entry in the series on KBM5 [4] and with KBM5 [8] was “Dose-dependent effect” each time. The Activity result was “Non-toxic” in the series with Mus musculus [5]; “Non-toxic” with Mus musculus [9]; “Non-toxic” in the series with Mus musculus [11]; “Non-toxic” with Mus musculus [13]; “Dose-dependent effect” in [14]; “Non-toxic” in the series on Mus musculus [18]. For the same compound, the Activity entry is “Dose-dependent effect” in [19]; “Non-toxic” with Mus musculus [21]; “Non-toxic” in the series with Mus musculus [22]; “Non-toxic” in the series on Mus musculus [23]; “Non-toxic” with Mus musculus [26]; “Dose-dependent effect” in [27]. Besides, the Activity entry in [29] is “Dose-dependent effect”. The inhibition entry with HeLa, with DU-145 and in the series on HCT-116 was “Active” in each case. In addition, the IC50 in the series on MEF is 11500 nM; in series [15] it was 52.5 nM; in [16], 80 nM; in [20] it was 10400 nM; in [24], 70 nM; in series [25], 20.7 nM.

These data come from ChEMBL document CHEMBL1157578, “Design, synthesis, and biological evaluation of novel water-soluble triptolide derivatives: Antineoplastic activity against imatinib-resistant CML cells bearing T315I mutant Bcr-Abl” (Bioorg Med Chem, 2010).
